ChEMBL document CHEMBL3244101, “2-, 3-, and 4-(alpha, alpha, beta, beta-tetrafluorophenethyl)benzylamines. A new class of antiarrhythmic agents” (J Med Chem, 1977)

Columns and labels:
Canis familiaris [1] = test: Antiarrhythmic activity in anesthetized acute myocardial infarction dog model assessed as normal ECG complexes at 20 mg/kg, iv administered 10 mins prior to infarction measured during 1-hr postinfarction period (reference value: 19%); type: functional, Canis lupus familiaris, Heart
How it was run: (§1)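 Sclerosing agent (tetrafluorohexachlorobutane) injected into the anterior descending coronary artery to produce a multifocal ventricular arrhythmia. Single iv dose 10 min before infarction. Segmented ECG tracings over the 1 h after infarction were scored as the percentage of complexes of sinus origin (normal). Saline controls were run alongside.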

Canis familiaris [2] = test: Antiarrhythmic activity in anesthetized acute myocardial infarction dog model assessed as normal ECG complexes at 40 mg/kg, iv administered 10 mins prior to infarction measured during 1-hr postinfarction period (reference value: 19%); type: functional, Canis lupus familiaris, Heart; how it was run: as §1
Canis familiaris [3] = test: Effect on cardiac conduction in anesthetized acute myocardial infarction dog model assessed as increase in PR interval at 20 mg/kg, iv administered 10 mins prior to infarction measured after 10 mins (reference value: 0 ms); type: functional, Canis lupus familiaris, Heart
Canis familiaris [4] = test: Effect on cardiac conduction in anesthetized acute myocardial infarction dog model assessed as increase in PR interval at 40 mg/kg, iv administered 10 mins prior to infarction measured after 10 mins (reference value: 0 ms); type: functional, Canis lupus familiaris, Heart
Canis familiaris [5] = test: Effect on cardiac conduction in anesthetized acute myocardial infarction dog model assessed as increase in QT duration at 20 mg/kg, iv administered 10 mins prior to infarction measured after 10 mins (reference value: 2 ms); type: functional, Canis lupus familiaris, Heart
Canis familiaris [6] = test: Effect on cardiac conduction in anesthetized acute myocardial infarction dog model assessed as increase in QT duration at 40 mg/kg, iv administered 10 mins prior to infarction measured after 10 mins (reference value: 2 ms); type: functional, Canis lupus familiaris, Heart
Canis familiaris [7] = test: Reduction in heart rate in anesthetized acute myocardial infarction dog model at 40 mg/kg, iv administered 10 mins prior to infarction (reference value: 6 bpm); type: functional, Canis lupus familiaris
Canis familiaris [8] = test: Reduction in heart rate in anesthetized acute myocardial infarction dog model at 20 mg/kg, iv administered 10 mins prior to infarction (reference value: 6 bpm); type: functional, Canis lupus familiaris
Canis familiaris [9] = test: Myocardial depressant activity in iv dosed anesthetized dog at higher doses; type: ADME, organism-based, Canis lupus familiaris, Myocardium; conditions: in vivo
Canis familiaris [10] = test: Hypotensive activity in iv dosed anesthetized dog at higher doses; type: ADME, organism-based, Canis lupus familiaris; conditions: in vivo

**Q.** For `CCN(CC)CCNC(=O)c1ccc(N)cc1` [PROCAINAMIDE], which Activity (Canis familiaris [1]) is on record?
**A.** 32%

**Q.** What about the Activity (Canis familiaris [2]) of the same molecule?
**A.** 55%

**Q.** What about the Time (Canis familiaris [3]) of the same molecule?
**A.** 10 ms

**Q.** And the Time (Canis familiaris [4])?
**A.** 23 ms

**Q.** And the Time (Canis familiaris [5])?
**A.** 40 ms

**Q.** And the Time (Canis familiaris [6])?
**A.** 33 ms

**Q.** What about the Activity (Canis familiaris [7]) of the same molecule?
**A.** 25 bpm

**Q.** What about the Activity (Canis familiaris [8]) of the same molecule?
**A.** 26 bpm

**Q.** And the Activity (Canis familiaris [9])?
**A.** Toxic

**Q.** And the Activity (Canis familiaris [10])?
**A.** Toxic
